Usually IC50 stands for the point on the concentration scale where inhibition reaches its midpoint. Low values mean inhibition by little substance, high ones a need for much substance. The term Ki denotes the equilibrium dissociation constant of an inhibitor or competing ligand from its target. Low values mean tighter binding, high ones weaker binding.

The target in one test is Coagulation factor X (Homo sapiens, UniProt P00742). The test can be described thus: Inhibition of human factor 10a using acromogenic substrate S-2222 preincubated for 30 mins before substrate addition measured after 20 mins by spectrophotometry.
Chain of Coagulation factor X (P00742 41-179 limits assumed): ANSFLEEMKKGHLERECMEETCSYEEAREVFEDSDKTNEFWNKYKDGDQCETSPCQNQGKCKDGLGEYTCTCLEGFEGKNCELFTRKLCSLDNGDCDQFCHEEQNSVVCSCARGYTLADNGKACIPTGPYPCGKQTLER
Chain of Coagulation factor X (P00742 235-488 limits assumed): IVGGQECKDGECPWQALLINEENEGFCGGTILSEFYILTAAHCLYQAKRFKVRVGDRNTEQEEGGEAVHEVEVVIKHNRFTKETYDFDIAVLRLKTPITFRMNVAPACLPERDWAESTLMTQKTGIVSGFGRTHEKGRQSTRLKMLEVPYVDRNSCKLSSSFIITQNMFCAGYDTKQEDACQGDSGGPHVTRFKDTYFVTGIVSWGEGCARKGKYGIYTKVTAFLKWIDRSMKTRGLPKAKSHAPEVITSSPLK
Another test concerns the target Prothrombin (Homo sapiens, UniProt P00734). As to the kind of experiment: Inhibition of human thrombin using acromogenic substrate S-2238 preincubated for 30 mins before substrate addition measured after 20 mins by spectrophotometry. In a few lines: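 Compounds prepared at 10 mM, serially diluted to twelve concentrations in 50 mM Tris-Cl, 100 mM NaCl, 0.1% BSA, pH 7.4; mixed with enzyme (final: human fXa 0.003 U/mL; human thrombin 0.125 U/mL), incubated 30 min at 37 °C. Reaction started with chromogenic substrate (fXa: S-2222; thrombin: S-2238), monitored continuously 20 min at 405 nm; IC50 from mean of duplicates.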

The nature of test [1]: Anticoagulant activity in plasma (unknown origin) assessed as concentration required to double the time for fibrin formation. It counts as functional. In a few lines: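 Clotting times in plasma on automatic coagulometer per manufacturer's instructions; increasing inhibitor concentrations or solvent added to plasma, incubated 3 min at 37 °C, clotting times compared with appropriate control plasma.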

Molecules are shown by their SMILES.

For `COc1ccc(NC(=O)C(=O)Nc2ccccc2Cl)c(C(=O)Nc2ccc(N3CCOCC3=O)cc2)c1`, at Coagulation factor X, the IC50 turned out to be 0.798 µM. This lies in the sub-micromolar range.

As for `COc1ccc(NC(=O)C(=O)Nc2ccccc2)c(C(=O)Nc2ccc(N3CCOCC3=O)cc2)c1`, the IC50 against Coagulation factor X is 1.12 µM.

Compound `COc1ccc(NC(=O)C(=O)Nc2ccc(Cl)cc2)c(C(=O)Nc2ccc(N3CCOCC3=O)cc2)c1` registered an IC50 against Coagulation factor X of 0.452 µM.

As for `COc1ccc(NC(=O)C(=O)Nc2ccccc2OC)c(C(=O)Nc2ccc(N3CCOCC3=O)cc2)c1`, 0.828 µM corresponded to half-maximal inhibition on Coagulation factor X (IC50). Compared with the last compound, the IC50 is about 1.8-fold higher.

The compound `COc1ccc(NC(=O)c2ccccc2)c(C(=O)Nc2ccc(N3CCCCC3=O)cc2)c1` returned an IC50 against Coagulation factor X of 0.521 µM.

`COc1ccc(NC(=O)C(=O)Nc2ccc(Cl)cn2)c(C(=O)Nc2ccc(N3CCOCC3=O)cc2)c1`: on Coagulation factor X, it took 0.298 µM to reach half-maximal inhibition (IC50).

The compound `COc1ccc(NC(=O)c2ccc(C(=N)N(C)C)cc2)c(C(=O)Nc2ccc(Cl)cn2)c1` [BETRIXABAN] registered an IC50 against Prothrombin of 18 µM. Further, the Activity in test [1] amounted to 2.4 µM.

On Coagulation factor X, `C[C@@H](C(=O)N1CCOCC1)N1CC[C@H](NS(=O)(=O)C2=Nc3ccc(Cl)cc3C2)C1=O` showed a Ki of 0.09 µM.

`CN1CCC2N=C(C(=O)N[C@@H]3CCCC[C@@H]3CNC(=O)c3ccc(Cl)s3)SC2C1` (stereo partly drawn) gave an IC50 on Coagulation factor X of 0.027 µM. This lies in the double-digit nanomolar range.

The compound `COc1cccc(C(=O)Nc2ccc(OC)cc2C(=O)Nc2ccc(N3CCCCC3=O)cc2)c1` had an IC50 on Coagulation factor X of 0.378 µM.

Take `COc1ccc(NC(=O)C(=O)Nc2ccc(OC)cc2C(=O)Nc2ccc(N3CCOCC3=O)cc2)cc1`: the midpoint of inhibition against Coagulation factor X, the IC50, lay at 0.612 µM.

In the case of `COc1ccc(NC(=O)C(=O)Nc2cccc(Cl)c2)c(C(=O)Nc2ccc(N3CCOCC3=O)cc2)c1`, 0.621 µM corresponded to half-maximal inhibition against Coagulation factor X (IC50).

On to `COc1ccc(NC(=O)c2cccc(Cl)c2)c(C(=O)Nc2ccc(N3CCCCC3=O)cc2)c1`, for which the midpoint of inhibition at Coagulation factor X, the IC50, lay at 0.183 µM.

As to `COc1ccc(NC(=O)C(=O)Nc2ccc(F)cc2)c(C(=O)Nc2ccc(N3CCOCC3=O)cc2)c1`, the IC50 against Coagulation factor X came to 0.678 µM.

In the case of `COc1ccc(NC(=O)c2ccc(Cl)cc2)c(C(=O)Nc2ccc(N3CCCCC3=O)cc2)c1`, the figures for the IC50 on Coagulation factor X and at Prothrombin were 0.023 µM and 48 µM, respectively. Moreover, the Activity in test [1] stood at 8.7 µM.

The values are drawn from ChEMBL document CHEMBL3407352, “Identification of anthranilamide derivatives as potential factor Xa inhibitors: drug design, synthesis and biological evaluation” (Eur J Med Chem, 2015).
